Bioassay records: PubChem BioAssay, Johns Hopkins Ion Channel Center
Sampled rows, rich in hits. Any-hit rate of the full collection: about 3.5%.
RGS4 block = human RGS4 inhibition; HEK293 M3R/RGS4 inducible, Fluo-4 calcium flux; stronger effect = higher value; triggered by carbachol at its EC20; B-score at 10 µM; 310,000 compounds, 0.45% hits;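 active = B-score, a plate-corrected calcium signal, over three deviations above library mean, with baseline fluorescence within five deviations of library mean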;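 note: RGS4 expression induced by doxycycline in cells with stable M3 receptor; B-score is computed from the integrated fluorescence ratio over baseline after carbachol; higher B-score means a larger calcium signal and so more RGS4 inhibition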
Target sequence (P49798 whole entry, looked up): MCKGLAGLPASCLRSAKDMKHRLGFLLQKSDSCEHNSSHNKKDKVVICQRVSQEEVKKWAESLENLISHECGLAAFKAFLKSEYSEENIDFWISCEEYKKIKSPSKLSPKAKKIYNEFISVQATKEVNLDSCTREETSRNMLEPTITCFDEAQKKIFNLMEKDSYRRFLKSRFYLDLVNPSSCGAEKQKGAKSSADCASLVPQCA
MrgX1 PAM = allosterically activates human MrgX1 receptor signaling. Q96LB2. B-score at 10 µM. MrgX1-HEK293, Fluo-4 calcium flux, FDSS; stronger effect = higher value. AID 588675. 310,000 compounds, 0.63% hits;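 active = plate-corrected calcium response at least 3 library SD above typical, normal starting fluorescence, not activating the receptor alone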;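 note: compound read alongside a low EC10 to EC30 dose of BAM8-22 agonist; peak minus trough fluorescence over baseline measured at the second addition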
Target sequence (Q96LB2 whole entry, looked up): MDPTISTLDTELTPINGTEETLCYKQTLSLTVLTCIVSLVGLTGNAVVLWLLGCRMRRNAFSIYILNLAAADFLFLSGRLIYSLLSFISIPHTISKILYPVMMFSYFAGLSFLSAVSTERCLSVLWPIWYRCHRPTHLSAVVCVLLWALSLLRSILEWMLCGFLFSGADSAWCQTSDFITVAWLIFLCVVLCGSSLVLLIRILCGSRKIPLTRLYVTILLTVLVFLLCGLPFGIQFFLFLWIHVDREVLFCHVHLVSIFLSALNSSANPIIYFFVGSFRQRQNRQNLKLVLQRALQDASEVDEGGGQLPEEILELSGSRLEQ
RGS4 pot = potentiators or activators of RGS4 | B-score at 10 µM | 310,000 compounds, 0.92% hits | HEK293 M3R/inducible RGS4, carbachol calcium flux Fluo4; stronger effect = lower value;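 active = B-score of the integrated calcium signal more than 4 SD below the library mean, with starting fluorescence not abnormally high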;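 note: negative B-score means reduced calcium response which marks RGS4 activation or potentiation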
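Detection: kinetic calcium fluorescence imaging with Fluo4-AM dye, 2 µM / Material: HEK293 cells with stable M3R and inducible RGS4 / Schedule: recording 10 s baseline at 1 Hz, 100 s post-agonist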
MrgX1 agonist = agonists of human MrgX1 receptor; Q96LB2; MrgX1-HEK293 cells, Fluo-4 calcium fluorescence, agonist mode; stronger effect = higher value; B-score at 10 µM; 310,000 compounds, 0.44% hits;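 active = calcium response B-score plate-corrected fluorescence ratio at least 3 library SD, with starting fluorescence B-score inside 5 SD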
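Material: HEK293 cells stably expressing human MrgX1 receptor | Quantity: 15,000 cells per well | Times: Cells plated overnight, dye loaded 0.5 h 37 °C, 0.5 h room temperature | Measured by: Kinetic Fluo-4 NW fluorescence of intracellular calcium | Control set: Positive and negative controls per plate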
MrgX1 antagonist = human MrgX1 receptor antagonism, primary screen; 310,000 compounds, 1.3% hits; B-score at 10 µM; Q96LB2; MRGX1-HEK293 calcium flux, Fluo-4, BAM8-22 antagonism; stronger effect = lower value;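 active = calcium-response B-score plate-corrected more than 3 library SD below zero, starting fluorescence within 5 deviations, no agonist response on first addition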;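 note: peak minus trough fluorescence over baseline after final BAM8-22 challenge near maximal dose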
Hits are given with their value; - = inactive; . = not tested or not shown.

SMILES	RGS4 block	MrgX1 PAM	RGS4 pot	MrgX1 agonist	MrgX1 antagonist
N#Cc1ccc(N=c2ssnc2Cl)cc1	-	-	-	31	-
COc1ccc(C(=O)NNC(=O)CSc2nc3c([nH]2)c(=O)n(C)c(=O)n3C)cc1	-	-	-	-	-4.64
COc1cc(C(=O)NC(=S)NNC(=O)c2ccc3c(c2)OCO3)cc(OC)c1OC	-	-	-	60	-
O=S(=O)(c1ccc(-c2ccon2)s1)N1CCCC1	-	-	-	-	-
COc1ccccc1N(CC(=O)NCc1ccc(F)cc1)C(=O)CCC(=O)Nc1nccs1	-	-	-	-	-
O=C(/C=C/c1ccc(OC(F)F)cc1)Nc1cccc(S(=O)(=O)NC2=NCCCCC2)c1	-	-	-	-	-8.24
CCc1nonc1NC(=O)COc1cc(C)c(Cl)c(C)c1	-	-	-	-	-
Cc1ccc(-c2nc(CN(C)Cc3cccc4cnccc34)c(C)o2)s1	-	-	-	28	-
Cc1cc(NS(=O)(=O)c2ccc(NC(=O)c3cc(-c4ccccc4Cl)nc4ccccc34)cc2)no1	-	-	-	34	-
c1ccc(CN2CCN(C3=Nc4cccc5cccc3c45)CC2)cc1	-	.	-	.	.
Cc1ccc(/C=C2\SC(=S)N(CCCC(=O)Nc3ccccc3C(=O)O)C2=O)cc1	-	-	-	-	-5.4
Cc1cccc(C(=O)Nc2ccc(C(=O)/C=C/c3cccnc3)cc2)c1	-	-	-	-	-
O/N=C/c1nc2cc(Cl)ccc2o1	-	9.4	-	-	-
O=C(O)C1CCCCC1C(=O)NCc1ccc(Cl)c(Cl)c1 (stereo not drawn)	-	-	-	-	-
COc1cc(-c2[nH]ncc2CN2CCN(c3cccc(C)n3)CC2)cc(OC)c1OC	-	-	-	-	-
COc1ccc(-c2cc(=O)oc3c(C)c(O)ccc23)cc1	-	-	-	-	-
CC(C)Oc1ccc(CSC(=N)N)cc1	-	-	-	-	-
C=C(CC1([C@@H](NP(=O)(c2ccccc2)c2ccccc2)[C@H]2C[C@@H]2CCCC)CC1)c1ccccc1	-	-	-	-	-4.8
Cc1c(C=O)c2ccccn2c1C(=O)c1ccc(Cl)c([N+](=O)[O-])c1	-	-	-	-	-4.6
NC(=O)c1ccc[n+]([C@H]2O[C@@H](COP(=O)([O-])OP(=O)(O)OC[C@H]3O[C@@H](n4cnc5c(N)ncnc54)[C@H](O)[C@@H]3O)[C@H](O)[C@@H]2O)c1	.	-	.	34	-
CC(C(=O)NCCCn1ccnc1)(c1ccccc1)c1ccccc1	-	-	-	-	-
C[C@H](NC(=O)c1ccccc1)C(=O)N1CCC2(CC1)NCCc1[nH]cnc12	-	-	-	-	-
Cc1ccc(Nc2nc(N)nc(CN3CCN(C)CC3)n2)cc1	-	-	-7.2	-	-
CCOc1nc2cnccc2n(CC(=O)Nc2c(C)cccc2CC)c1=O	-	-	-	-	-
CC(NC(=O)Cc1ccsc1)c1ccc(Cl)cc1Cl (stereo not drawn)	-	-	-	-	-
SMILES	RGS4 block	MrgX1 PAM	RGS4 pot	MrgX1 agonist	MrgX1 antagonist
COc1ccc(OCc2n(CC(=O)OC3CC(C)CCC3C(C)C)c3ccccc3[n+]2C)cc1 (stereo not drawn)	-	-	-	-	-14.3
COc1cc(/C=C2/SC(=S)N(C)C2=O)ccc1OC(=O)c1ccco1	-	-	-	-	-5
Clc1ccc(N=c2ssnc2Cl)cc1	-	-	-	-	-
COc1ccc(OC)c(NC(=O)c2c(NC(=O)CCC(=O)O)sc3c2CCCCC3)c1	-	6.97	-	-	-
COc1ccc(S(=O)(=O)/N=C2/NC(=O)/C(=C\c3ccco3)S2)cc1	-	-	-	-	-
CN(CCOc1ccc(Cl)cc1)C(=O)c1cc([N+](=O)[O-])ccc1N1CCOCC1	-	-	-	-	-
COc1ccc(OC)c(-c2c(C#N)c(N)nc3c2c(=O)nc2sccn23)c1	-	-	-	-	-
Cc1ccc(-c2ccc(/C=C(\C#N)C(=O)Nc3cc(C)nn3-c3ccccc3)o2)cc1	-	-	-8.6	-	-
COc1ccccc1OCC(=O)NNC(=O)C(=O)N1CCCC1	-	-	-	-	-
O=C1CSC(c2ccccc2)N1c1ccc([N+](=O)[O-])cc1 (stereo not drawn)	-	-	-7	-	-
Clc1ccc(CSc2ncn(-c3ccccc3)n2)cc1	-	-	-7.2	-	-
CCOC(=O)c1ccc(-n2ncc(C(=O)OCC)c2N)cc1	-	-	-	-	-
COc1ccc(-c2noc(CCC(=O)N3CCN(c4cc(C)ccc4C)CC3)n2)cc1	-	-	-7	-	-
O=C(COC(=O)/C=C/c1ccccc1[N+](=O)[O-])NCC(F)(F)F	-	-	-	-	-4.86
O=C(NNC(=S)Nc1ccc(Cl)cc1Cl)C1CC1	-	-	-	-	-
COc1ccc(NS(=O)(=O)c2ccc(O)c(NC(=O)c3ccc(S(=O)(=O)N4CCCCCC4)cc3)c2)cc1	-	-	-7.8	-	-
Cc1ccc(C2=N/C(=C/c3cccs3)C(=O)N2Nc2ccccc2)cc1	-	-	-	-	-
COc1ccc(S(=O)(=O)Nc2ccc(S(=O)(=O)Nc3nccs3)cc2)cc1	-	-	-	-	-
Fc1ccc([C@@H]2CCNC[C@H]2COc2ccc3c(c2)OCO3)cc1	-	-	-7.1	-	-
COC(=O)c1sc(NC(=O)CCCn2nc([N+](=O)[O-])cc2C)c(C(=O)OC)c1C	-	-	-	-	-6.1
Cc1cccc(S(=O)(=O)c2c(N)n(-c3ccccc3)c3nc4ccccc4nc23)c1	-	-	-	-	-
CCOc1ccc(/C=N/OCC(=O)NCc2ccc3c(c2)OCO3)cc1OC	-	-	-	-	-5.9
C=Cc1ccc(Cn2c(=O)n(CCCOC)c(=O)c3sccc32)cc1	-	-	-	-	-
O=C(CNCc1ccc(F)cc1)Nc1ccccc1[N+](=O)[O-]	-	-	-	-	-
NC(=O)C1CCN(c2ccc3c(c2)S(=O)(=O)c2ccccc2C3=O)CC1	-	-	-	-	-
Nc1c(-c2ccc(Cl)cc2)cnc2c(-c3ccccc3)cnn12	-	-	-	-	-
O=C(c1ccco1)N1CCN(C(=O)C2Cc3ccccc3CN2S(=O)(=O)c2ccc(F)cc2)CC1 (stereo not drawn)	-	-	-	-	-
Cc1ccc(NC(=O)Cn2cc3c(n2)CCC(C)C3)cc1 (stereo not drawn)	-	-	-	-	-
COc1ccc(C(=O)C2CCCN(S(=O)(=O)C(C)C)C2)c(C)c1 (stereo not drawn)	-	-	-7.56	-	-
